Test results taken from ChEMBL document CHEMBL2385032, “Dual-functional abeo-taxane derivatives destabilizing microtubule equilibrium and inhibiting NF-κB activation” (2013).
Activity calls are given as the source filed them. The rule behind the calls is not given here.

Assays:
HCT-116 [1] = assay: Cytotoxicity against human HCT116 cells; format: functional
Summary of the method: (§1)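 NCI-60 human tumor cell line screen run by standard NCI protocol: single-dose prescreen at 10 μM, then multi-dose testing of compounds giving over 50% growth inhibition; GI50 = concentration for 50% growth inhibition.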

HEK-293T [2] = assay: Inhibition of TNF-alpha induced NF-kapppaB activation in HEK293T cells at 1.25 to 5 uM incubated 1 hr prior to TNF-alpha addition measured after 18 hrs by luciferase reporter gene assay; format: cell-based; conditions: Homo sapiens
OVCAR-3 = assay: Cytotoxicity against human OVCAR3 cells; format: functional; summary of the method: as §1
T47D = assay: Cytotoxicity against human T47D cells; format: functional; summary of the method: as §1
LOX IMVI = assay: Cytotoxicity against human LOXIMVI cells; format: functional
NCI-H322M = assay: Cytotoxicity against human NCI-H322M cells; format: functional; summary of the method: as §1
DU-145 = assay: Cytotoxicity against human DU145 cells; format: functional; summary of the method: as §1
MOLT-4 = assay: Cytotoxicity against human MOLT4 cells; format: functional; summary of the method: as §1
SNB-19 = assay: Cytotoxicity against human SNB19 cells; format: functional; summary of the method: as §1
RXF 393 = assay: Cytotoxicity against human RXF393 cells; format: functional; summary of the method: as §1
Tubulin (Homo sapiens) [3] = target: T1, Tubulin (Homo sapiens) (UniProt P68371+Q9H4B7+P0DPH7+P68366+Q13509+Q71U36+P04350+Q3ZCM7+P07437+P68363+Q9BQE3+Q6PEY2+Q13885+Q9BVA1+Q9BUF5); assay: Induction of tubulin (unknown origin) polymerization at 30 uM by fluorescence assay; format: protein-complex assay
Summary of the method: (§2)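 Cell-free tubulin polymerization kit; tubulin mixed with DMSO control, 500 μM CaCl2, 3 μM paclitaxel or test compounds at 15 or 30 μM; polymerization followed kinetically by fluorescence, excitation 340 nm, emission 420 nm, in a temperature-regulated fluorimeter. Three independent experiments in triplicate.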

HCT-116 [4] = assay: Cell cycle arrest in human HCT116 cells assessed as accumulation at G0/G1 phase at 2 uM after 12 hrs by propidium iodide staining-based FACS analysis (reference value: 54.63 to 55.88 %); format: functional
HCT-116 [5] = assay: Induction of apoptosis in human HCT116 cells at 2 uM after 24 hrs by AnnexinV-FITC/PI staining-based flow cytometry; format: functional
HCT-116 [6] = assay: Cell cycle arrest in human HCT116 cells assessed as accumulation at S phase at 1 uM after 12 hrs by propidium iodide staining-based FACS analysis (reference value: 20.48 to 23.62 %); format: functional
HCT-116 [7] = assay: Induction of apoptosis in human HCT116 cells at 1 uM after 24 hrs by AnnexinV-FITC/PI staining-based flow cytometry; format: functional
HEK-293T [8] = assay: Inhibition of TNF-alpha induced NF-kapppaB activation in HEK293T cells at 1.25 uM incubated 1 hr prior to TNF-alpha addition measured after 18 hrs by luciferase reporter gene assay; format: cell-based; conditions: Homo sapiens
Summary of the method: (§3)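 HEK 293T cells transiently transfected 12 h with pNFκB-luc and pRL-TK, pretreated 1 h with compound (0.31–2.50 μM) or DMSO, then stimulated with TNF-α 25 ng/mL for 18 h; firefly and Renilla luciferase read by dual-luciferase assay. Data from one of three independent experiments.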

Tubulin (Homo sapiens) [9] = target: T1, Tubulin (Homo sapiens); assay: Inhibition of tubulin (unknown origin) polymerization assessed as destabilization of microtubule at 15 uM by fluorescence assay; format: protein-complex assay; summary of the method: as §2
HCT-116 [10] = assay: Cell cycle arrest in human HCT116 cells assessed as reduction in G0/G1 phase after 12 hrs by propidium iodide staining-based FACS analysis; format: functional
HCT-116 [11] = assay: Cell cycle arrest in human HCT116 cells assessed as accumulation at S phase at 2 uM after 12 hrs by propidium iodide staining-based FACS analysis (reference value: 20.48 to 23.62 %); format: functional
HEK-293T [12] = assay: Inhibition of TNF-alpha induced NF-kapppaB activation in HEK293T cells at 0.62 uM incubated 1 hr prior to TNF-alpha addition measured after 18 hrs by luciferase reporter gene assay; format: cell-based; conditions: Homo sapiens; summary of the method: as §3
HCT-116 [13] = assay: Cell cycle arrest in human HCT116 cells assessed as accumulation at G2/M phase after 12 hrs by propidium iodide staining-based FACS analysis; format: functional
HCT-116 [14] = assay: Cell cycle arrest in human HCT116 cells assessed as accumulation at G2/M phase at 1 uM after 12 hrs by propidium iodide staining-based FACS analysis (reference value: 20.40 to 22.32 %); format: functional
HEK-293T [15] = assay: Inhibition of TNF-alpha induced NF-kapppaB activation in HEK293T cells incubated 1 hr prior to TNF-alpha addition measured after 18 hrs by luciferase reporter gene assay; format: cell-based; conditions: Homo sapiens; summary of the method: as §3
Homo sapiens [16] = species on record: Homo sapiens; assay: Induction of microtubule depolymerization in human PC3 mitotic cells assessed as abnormal spindles at 2 uM after 24 hrs by DAPI staining-based immunofluorescence microscopic analysis; format: cell-based
Summary of the method: (§4)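 PC-3 cells grown on chamber slides 36 h, then treated 24 h (test agents 2, 5 or 10 μM; reference agents 200 nM); fixed in 4% paraformaldehyde, permeabilized with 0.5% Triton X-100, stained with anti-α-tubulin monoclonal plus FITC secondary and DAPI for nuclei; spindle and microtubule morphology by fluorescence microscopy.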

HCT-116 [17] = assay: Induction of apoptosis in human HCT116 cells after 24 hrs by AnnexinV-FITC/PI staining-based flow cytometry; format: functional, cell-based
HCT-116 [18] = assay: Induction of apoptosis in human HCT116 cells assessed as early apoptotic cells at 2 uM after 24 hrs by AnnexinV-FITC/PI staining-based flow cytometry (reference value: 2.17 %); format: functional
HCT-116 [19] = assay: Induction of apoptosis in human HCT116 cells assessed as early apoptotic cells at 1 uM after 24 hrs by AnnexinV-FITC/PI staining-based flow cytometry (reference value: 2.17 %); format: functional
Homo sapiens [20] = species on record: Homo sapiens; assay: Induction of microtubule depolymerization in human PC3 interphase cells at 2 uM after 24 hrs by DAPI staining-based immunofluorescence microscopic analysis; format: cell-based; summary of the method: as §4
HEK-293T [21] = assay: Inhibition of TNF-alpha induced NF-kapppaB activation in HEK293T cells at 0.31 uM incubated 1 hr prior to TNF-alpha addition measured after 18 hrs by luciferase reporter gene assay; format: cell-based; conditions: Homo sapiens; summary of the method: as §3
HCT-116 [22] = assay: Induction of apoptosis in human HCT116 cells assessed as late apoptotic cells at 1 uM after 24 hrs by AnnexinV-FITC/PI staining-based flow cytometry (reference value: 2.53 %); format: functional
HCT-116 [23] = assay: Cell cycle arrest in human HCT116 cells assessed as accumulation at G0/G1 phase at 1 uM after 12 hrs by propidium iodide staining-based FACS analysis (reference value: 54.63 to 55.88 %); format: functional
HCT-116 [24] = assay: Induction of apoptosis in human HCT116 cells assessed as late apoptotic cells at 2 uM after 24 hrs by AnnexinV-FITC/PI staining-based flow cytometry (reference value: 2.53 %); format: functional

CC(=O)O[C@H]1C[C@H]2OC[C@@]2(OC(C)=O)[C@H]2[C@H](OC(C)=O)[C@]3(C(C)(C)O)C[C@H](OC(=O)[C@H](O)[C@@H](NC(=O)OC(C)(C)C)c4ccccc4)C(C)=C3[C@@H](OC(=O)c3ccccc3)[C@H](OC(C)=O)[C@]12C
GI50 (HCT-116 [1]): 16.2 µM
inhibition (HEK-293T [2]): inactive
GI50 (OVCAR-3): 15.5 µM
GI50 (T47D): 38900 nM
GI50 (LOX IMVI): 21400 nM
GI50 (NCI-H322M): 50.1 µM
GI50 (DU-145): 21.4 µM
GI50 (MOLT-4): 42.7 µM
GI50 (SNB-19): 33.1 µM
GI50 (RXF 393): 12.6 µM
Activity (Tubulin (Homo sapiens) [3]): Active

C=C1[C@@H](OC(=O)[C@@H](O)[C@H](NC(=O)OC(C)(C)C)c2ccccc2)C[C@H](OC(C)=O)[C@@]2(C)[C@@H](OC(C)=O)[C@H](OC(=O)c3ccccc3)C3=C(C)[C@@H](O)C[C@@]3(C(C)(C)O)[C@@H](OC(C)=O)[C@H]12
GI50 (HCT-116 [1]): 45.2 µM
GI50 (OVCAR-3): 28.4 µM
GI50 (T47D): > 100000 nM
GI50 (LOX IMVI): > 100000 nM
GI50 (NCI-H322M): > 100 µM
GI50 (DU-145): 72.4 µM
GI50 (MOLT-4): 83.3 µM
GI50 (SNB-19): > 100 µM
GI50 (RXF 393): 26.6 µM

C=C1C(=O)C[C@H](OC(C)=O)[C@@]2(C)[C@@H](OC(C)=O)[C@H](OC(=O)c3ccccc3)C3=C(C)[C@@H](OC(=O)[C@H](O)[C@@H](NC(=O)c4ccccc4)c4ccccc4)C[C@@]3(C(C)(C)O)[C@@H](OC(C)=O)[C@H]12
Activity (HCT-116 [4]): 44.75%
Activity (HCT-116 [5]): 20.36%
Activity (HCT-116 [6]): 14.39%
Activity (HCT-116 [7]): 8.54%
inhibition (HEK-293T [8]): 37%
GI50 (HCT-116 [1]): 1.28 µM
inhibition (Tubulin (Homo sapiens) [9]): Active
Activity (HCT-116 [10]): Dose-dependent effect
Activity (HCT-116 [11]): 18.27%
GI50 (OVCAR-3): 1.72 µM
GI50 (T47D): 1860 nM
GI50 (LOX IMVI): 1860 nM
inhibition (HEK-293T [12]): 27%
Activity (HCT-116 [13]): Dose-dependent effect
Activity (HCT-116 [14]): 29.81%
GI50 (NCI-H322M): 18.5 µM
inhibition (HEK-293T [15]): Dose-dependent effect
Activity (Homo sapiens [16]): Active
Activity (HCT-116 [17]): Dose-dependent effect
GI50 (DU-145): 1.59 µM
Activity (HCT-116 [18]): 5.87%
GI50 (MOLT-4): 0.65 µM
GI50 (SNB-19): 33.7 µM
GI50 (RXF 393): 1.29 µM
Activity (HCT-116 [19]): 2.11%
Activity (Homo sapiens [20]): Active
inhibition (HEK-293T [21]): 14%
Activity (HCT-116 [22]): 2.82%
Activity (HCT-116 [23]): 55.02%
Activity (HCT-116 [24]): 14%

C=C1C(=O)C=C[C@@]2(C)[C@@H](OC(C)=O)[C@H](OC(=O)c3ccccc3)C3=C(C)[C@@H](OC(=O)[C@H](O)[C@@H](NC(=O)c4ccccc4)c4ccccc4)C[C@@]3(C(C)(C)O)[C@@H](OC(C)=O)[C@H]12
GI50 (HCT-116 [1]): 0.77 µM
GI50 (OVCAR-3): 1.33 µM
GI50 (T47D): 1700 nM
GI50 (LOX IMVI): 1570 nM
GI50 (NCI-H322M): 4.69 µM
GI50 (DU-145): 1.66 µM
GI50 (MOLT-4): 2.48 µM
GI50 (SNB-19): 15.3 µM
GI50 (RXF 393): 0.52 µM
